Experimental data: ChEMBL document CHEMBL1129477, “Structure-activity relationships of the quinolone antibacterials against mycobacteria: effect of structural changes at N-1 and C-7” (J Med Chem, 1996)
In brackets after ≈: the same amount, converted by molar mass.

Columns and labels:
Format in all cases: functional
[1] = tested on: Mycolicibacterium fortuitum; assay: Anti-bacterial activity tested against Mycobacterium fortuitum (ATCG 6841)
Staphylococcus aureus = assay: Anti-bacterial activity was tested against Gram-positive SA-13 bacterium
How it was run: (§1)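 Standard microtitration MIC determination (µg/mL) against four representative Gram-negative and Gram-positive bacterial strains.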

Escherichia coli = assay: Anti-bacterial activity was tested against Gram-negative EC-1 bacterium; how it was run: as §1
Streptococcus pyogenes = assay: Anti-bacterial activity tested against Gram-positive SP1-1 bacterium; how it was run: as §1
Pseudomonas aeruginosa = assay: Anti-bacterial activity tested against Gram-negative PA-7 bacterium; how it was run: as §1
[2] = tested on: Mycolicibacterium smegmatis; assay: Anti-bacterial activity tested against Mycobacterium smegmatis (ATCG 19420)

MIC [1] [µg/mL] | MIC (Staphylococcus aureus) [µg/mL] | MIC (Escherichia coli) [µg/mL] | MIC (Streptococcus pyogenes) [µg/mL] | MIC (Pseudomonas aeruginosa) [µg/mL] | MIC [2] [µg/mL] | SMILES
0.13 (≈ 0.301 µM) | 0.1 (≈ 0.232 µM) | 0.2 (≈ 0.464 µM) | 0.1 (≈ 0.232 µM) | 0.8 (≈ 1.85 µM) | 0.25 (≈ 0.579 µM) | CNCC1CCN(c2cc3c(cc2F)c(=O)c(C(=O)O)cn3-c2ccc(F)cc2F)C1 (stereo not drawn)
2 (≈ 5.76 µM) | 1.6 (≈ 4.61 µM) | 3.1 (≈ 8.92 µM) | 0.4 (≈ 1.15 µM) | > 3.1 | 8 (≈ 23 µM) | CCn1cc(C(=O)O)c(=O)c2cc(F)c(N3CCC(CNC)C3)cc21 (stereo not drawn)
0.13 (≈ 0.346 µM) | 0.2 (≈ 0.533 µM) | 0.4 (≈ 1.07 µM) | 0.2 (≈ 0.533 µM) | 1.6 (≈ 4.26 µM) | 0.25 (≈ 0.666 µM) | CNCC1CCN(c2cc3c(cc2F)c(=O)c(C(=O)O)cn3C(C)(C)C)C1 (stereo not drawn)
2 (≈ 4.35 µM) | 0.8 (≈ 1.74 µM) | 3.1 (≈ 6.75 µM) | > 3.1 | > 3.1 | 4 (≈ 8.71 µM) | CC(C)CN1CCN(c2cc3c(cc2F)c(=O)c(C(=O)O)cn3-c2ccc(F)cc2F)CC1
0.5 (≈ 1.12 µM) | 0.4 (≈ 0.898 µM) | 0.8 (≈ 1.8 µM) | 3.1 (≈ 6.96 µM) | 3.1 (≈ 6.96 µM) | 1 (≈ 2.24 µM) | CC(C)N1CCN(c2cc3c(cc2F)c(=O)c(C(=O)O)cn3-c2ccc(F)cc2F)CC1
0.25 (≈ 0.599 µM) | 0.2 (≈ 0.479 µM) | 0.2 (≈ 0.479 µM) | 1.6 (≈ 3.83 µM) | 0.8 (≈ 1.92 µM) | 0.5 (≈ 1.2 µM) | CN1CCN(c2cc3c(cc2F)c(=O)c(C(=O)O)cn3-c2ccc(F)cc2F)CC1
0.5 (≈ 1.34 µM) | 0.8 (≈ 2.14 µM) | 0.1 (≈ 0.268 µM) | 0.8 (≈ 2.14 µM) | 1.6 (≈ 4.28 µM) | 0.5 (≈ 1.34 µM) | CCNCC1CCN(c2cc3c(cc2F)c(=O)c(C(=O)O)cn3C2CC2)C1 (stereo not drawn)
0.13 (≈ 0.348 µM) | 0.2 (≈ 0.536 µM) | 0.2 (≈ 0.536 µM) | 0.2 (≈ 0.536 µM) | 0.8 (≈ 2.14 µM) | 0.5 (≈ 1.34 µM) | CN(C)CC1CCN(c2cc3c(cc2F)c(=O)c(C(=O)O)cn3C2CC2)C1 (stereo not drawn)
1 (≈ 3 µM) | 3.1 (≈ 9.3 µM) | 0.8 (≈ 2.4 µM) | > 3.1 | 1.6 (≈ 4.8 µM) | 2 (≈ 6 µM) | CC(C)n1cc(C(=O)O)c(=O)c2cc(F)c(N3CCC(N)C3)cc21 (stereo not drawn)
0.25 (≈ 0.62 µM) | 0.4 (≈ 0.992 µM) | 0.1 (≈ 0.248 µM) | 0.4 (≈ 0.992 µM) | 0.2 (≈ 0.496 µM) | 0.5 (≈ 1.24 µM) | O=C(O)c1cn(-c2ccc(F)cc2F)c2cc(N3CCNCC3)c(F)cc2c1=O
0.5 (≈ 1.12 µM) | 0.2 (≈ 0.449 µM) | 0.4 (≈ 0.898 µM) | 0.1 (≈ 0.224 µM) | 1.6 (≈ 3.59 µM) | 0.5 (≈ 1.12 µM) | CCNCC1CCN(c2cc3c(cc2F)c(=O)c(C(=O)O)cn3-c2ccc(F)cc2F)C1 (stereo not drawn)

Further lines, the compound ahead of its results:

SMILES | MIC [1] [µg/mL] | MIC (Staphylococcus aureus) [µg/mL] | MIC (Escherichia coli) [µg/mL] | MIC (Streptococcus pyogenes) [µg/mL] | MIC (Pseudomonas aeruginosa) [µg/mL] | MIC [2] [µg/mL]
CC1CN(c2cc3c(cc2F)c(=O)c(C(=O)O)cn3C2CCC2)CC(C)N1 (stereo not drawn) | 0.13 (≈ 0.348 µM) | 3.1 (≈ 8.3 µM) | 0.4 (≈ 1.07 µM) | > 3.1 | 3.1 (≈ 8.3 µM) | 0.5 (≈ 1.34 µM)
CC(C)(C)n1cc(C(=O)O)c(=O)c2cc(F)c(N3CCNCC3)cc21 | < 0.03 | 0.8 (≈ 2.3 µM) | 0.2 (≈ 0.576 µM) | 1.6 (≈ 4.61 µM) | 0.4 (≈ 1.15 µM) | 0.13 (≈ 0.374 µM)
NC1CCN(c2cc3c(cc2F)c(=O)c(C(=O)O)cn3C2CC2)C1 (stereo not drawn) | < 0.03 | 0.4 (≈ 1.21 µM) | 0.05 (≈ 0.151 µM) | 0.8 (≈ 2.41 µM) | 0.2 (≈ 0.604 µM) | 0.25 (≈ 0.754 µM)
CCCCN1CCN(c2cc3c(cc2F)c(=O)c(C(=O)O)cn3C2CC2)CC1 | 1 (≈ 2.58 µM) | 0.4 (≈ 1.03 µM) | 0.1 (≈ 0.258 µM) | > 3.1 | 1.6 (≈ 4.13 µM) | 0.5 (≈ 1.29 µM)
CCN1CCN(c2cc3c(cc2F)c(=O)c(C(=O)O)cn3C2CCC2)CC1 | 0.5 (≈ 1.34 µM) | 3.1 (≈ 8.3 µM) | 0.8 (≈ 2.14 µM) | > 3.1 | > 3.1 | 2 (≈ 5.36 µM)
CC1CN(c2cc3c(cc2F)c(=O)c(C(=O)O)cn3C(C)(C)C)CCN1 (stereo not drawn) | 0.03 (≈ 0.083 µM) | 0.4 (≈ 1.11 µM) | 0.1 (≈ 0.277 µM) | > 3.1 | 0.8 (≈ 2.21 µM) | 0.06 (≈ 0.166 µM)
CC1CN(c2cc3c(cc2F)c(=O)c(C(=O)O)cn3C2CC2)CC(C)N1 (stereo not drawn) | 0.06 (≈ 0.167 µM) | 0.4 (≈ 1.11 µM) | 0.05 (≈ 0.139 µM) | > 3.1 | 0.8 (≈ 2.23 µM) | 0.13 (≈ 0.362 µM)
CCN1CCN(c2cc3c(cc2F)c(=O)c(C(=O)O)cn3C(C)(C)C)CC1 | 0.13 (≈ 0.346 µM) | 0.2 (≈ 0.533 µM) | 0.2 (≈ 0.533 µM) | > 3.1 | 1.6 (≈ 4.26 µM) | 0.13 (≈ 0.346 µM)
CC1CN(c2cc3c(cc2F)c(=O)c(C(=O)O)cn3C2CC2)CCN1 (stereo not drawn) | 0.06 (≈ 0.174 µM) | 0.8 (≈ 2.32 µM) | 0.05 (≈ 0.145 µM) | 0.8 (≈ 2.32 µM) | 0.2 (≈ 0.579 µM) | 0.25 (≈ 0.724 µM)
O=C(O)c1cn(C2CCC2)c2cc(N3CCNCC3)c(F)cc2c1=O | 0.5 (≈ 1.45 µM) | 3.1 (≈ 8.98 µM) | 0.4 (≈ 1.16 µM) | > 3.1 | 1.6 (≈ 4.63 µM) | 2 (≈ 5.79 µM)
CC(C)N1CCN(c2cc3c(cc2F)c(=O)c(C(=O)O)cn3C2CC2)CC1 | 0.25 (≈ 0.669 µM) | 0.2 (≈ 0.536 µM) | 0.1 (≈ 0.268 µM) | 0.8 (≈ 2.14 µM) | 1.6 (≈ 4.28 µM) | 0.25 (≈ 0.669 µM)
CC1CN(c2cc3c(cc2F)c(=O)c(C(=O)O)cn3C(C)C)CC(C)N1 (stereo not drawn) | 0.5 (≈ 1.38 µM) | 3.1 (≈ 8.58 µM) | 1.6 (≈ 4.43 µM) | > 3.1 | > 3.1 | 2 (≈ 5.53 µM)
